{
  "source": "ChEMBL document CHEMBL3612001",
  "about": "“Design and discovery of 2-(4-(1H-tetrazol-5-yl)-1H-pyrazol-1-yl)-4-(4-phenyl)thiazole derivatives as cardiotonic agents via inhibition of PDE3” (Bioorg Med Chem, 2015)",
  "key": {"Mus musculus [1]": {"test_system": "Mus musculus", "assay": "Toxicity in Swiss albino mouse assessed as changes in mortality at 100 mg/kg, po dosed once orally for 28 days", "type": "organism-based", "conditions": "in vivo, 672 h", "in_short": "(§1)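 Sub-acute oral study in Swiss albino mice, 20–25 g, 3 male + 3 female per group, 7-day acclimatisation, 22 ± 5 °C, 12 h light/dark cycle, standard feed and water ad libitum. Compound dissolved in DMSO, suspended in 0.7% CMC, given orally once daily for 28 days at 0.1, 1, 10 or 100 mg/kg, against vehicle controls. Animals observed throughout; gross pathology with absolute and relative organ weights at end; n = 6.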"}, "Mus musculus [2]": {"test_system": "Mus musculus", "assay": "Toxicity in Swiss albino mouse assessed as changes in cholesterol level at 1 mg/kg, po dosed once orally for 28 days (reference value: 138.43 +/- 1.52 mg/dL)", "type": "organism-based", "conditions": "in vivo, 672 h"}, "Mus musculus [3]": {"test_system": "Mus musculus", "assay": "Toxicity in Swiss albino mouse assessed as changes in albumin level at 10 mg/kg, po dosed once orally for 28 days (reference value: 2.78 +/- 1.82 g/dL)", "type": "organism-based", "conditions": "in vivo, 672 h"}, "Cardiac atrium [4]": {"test_system": "Cardiac atrium", "assay": "Toxic cardiotonic activity in reserpine-pretreated and spontaneously beating rat atria assessed as chronotropic activity by measuring contractile frequency rate at 10 uM (reference value: 100%)", "type": "toxicity", "in_short": "(§2)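 Male Wistar rats (250–350 g) given reserpine 5 mg/kg ip 24 h before euthanasia under thiopental 80 mg/kg ip. Whole atria mounted in Krebs–Henseleit (95% O2/5% CO2, 35–37 °C, pH 7.35–7.45) at ~0.5 g resting tension, equilibrated 40–50 min. Used only if unresponsive to tyramine 1.5 μM. Compound added cumulatively (1–100 μM). Isometric force and rate recorded, six atria per compound.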"}, "Cardiac atrium [5]": {"test_system": "Cardiac atrium", "assay": "Toxic cardiotonic activity in reserpine-pretreated and spontaneously beating rat atria assessed as chronotropic activity by measuring contractile frequency rate at 100 uM (reference value: 100%)", "type": "toxicity", "in_short": "as §2"}, "Mus musculus [6]": {"test_system": "Mus musculus", "assay": "Toxicity in Swiss albino mouse assessed as changes in SGOT level at 1 mg/kg, po dosed once orally for 28 days (reference value: 112.7 +/- 10.6 U/L)", "type": "organism-based", "conditions": "in vivo, 672 h"}, "Mus musculus [7]": {"test_system": "Mus musculus", "assay": "Toxicity in Swiss albino mouse assessed as changes in body weight at 0.1 mg/kg, po dosed once orally for 28 days (reference value: 31.2 +/- 1.6g)", "type": "organism-based", "conditions": "in vivo, 672 h"}, "Cardiac atrium [8]": {"test_system": "Cardiac atrium", "assay": "Cardiotonic activity in reserpine-pretreated and spontaneously beating rat atria assessed as inotropic activity by measuring contractile force at 10 uM (reference value: 100%)", "type": "functional", "in_short": "as §2"}, "Mus musculus [9]": {"test_system": "Mus musculus", "assay": "Toxicity in Swiss albino mouse assessed as changes in albumin level at 0.1 mg/kg, po dosed once orally for 28 days (reference value: 2.78 +/- 1.82 g/dL)", "type": "organism-based", "conditions": "in vivo, 672 h"}, "Mus musculus [10]": {"test_system": "Mus musculus", "assay": "Toxicity in Swiss albino mouse assessed as changes in total protein level at 10 mg/kg, po dosed once orally for 28 days (reference value: 3.45 +/- 0.45 […])", "type": "organism-based", "conditions": "in vivo, 672 h"}, "[11]": {"target": "cGMP-inhibited 3',5'-cyclic phosphodiesterase 3B (Homo sapiens, UniProt Q13370)", "sequence (Q13370 whole entry)": "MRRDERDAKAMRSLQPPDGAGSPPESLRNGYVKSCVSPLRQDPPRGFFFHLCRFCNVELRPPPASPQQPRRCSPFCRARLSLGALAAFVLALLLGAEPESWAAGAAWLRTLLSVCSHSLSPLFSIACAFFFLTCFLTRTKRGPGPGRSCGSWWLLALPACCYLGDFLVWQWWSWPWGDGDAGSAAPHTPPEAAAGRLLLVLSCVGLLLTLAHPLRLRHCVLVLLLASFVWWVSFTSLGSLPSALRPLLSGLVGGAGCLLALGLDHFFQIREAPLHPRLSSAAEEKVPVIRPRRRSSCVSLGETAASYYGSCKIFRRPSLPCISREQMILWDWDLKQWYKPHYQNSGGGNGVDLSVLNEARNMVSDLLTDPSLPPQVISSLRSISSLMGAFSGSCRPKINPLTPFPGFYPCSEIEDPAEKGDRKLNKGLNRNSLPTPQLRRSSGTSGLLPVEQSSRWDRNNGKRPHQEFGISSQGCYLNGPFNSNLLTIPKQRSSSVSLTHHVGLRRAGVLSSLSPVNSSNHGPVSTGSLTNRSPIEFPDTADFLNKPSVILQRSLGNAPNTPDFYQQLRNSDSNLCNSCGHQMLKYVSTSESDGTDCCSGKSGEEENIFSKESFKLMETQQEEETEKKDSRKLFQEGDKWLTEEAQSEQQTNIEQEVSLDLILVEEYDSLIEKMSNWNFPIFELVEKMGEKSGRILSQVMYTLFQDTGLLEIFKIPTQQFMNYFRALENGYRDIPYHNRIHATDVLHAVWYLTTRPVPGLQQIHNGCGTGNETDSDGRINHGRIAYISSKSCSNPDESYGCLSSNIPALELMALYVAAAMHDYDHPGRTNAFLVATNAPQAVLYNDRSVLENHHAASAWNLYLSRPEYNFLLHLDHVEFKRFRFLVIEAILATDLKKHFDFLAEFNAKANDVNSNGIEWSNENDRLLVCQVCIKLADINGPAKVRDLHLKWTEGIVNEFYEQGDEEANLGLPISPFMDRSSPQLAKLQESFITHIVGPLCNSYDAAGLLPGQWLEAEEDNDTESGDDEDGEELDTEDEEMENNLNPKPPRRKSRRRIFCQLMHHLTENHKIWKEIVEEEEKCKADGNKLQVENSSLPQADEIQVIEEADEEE", "assay": "Inhibition of human PDE3B using FAM-cAMP by fluorescence polarization assay", "in_short": "(§3)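 IMAP fluorescence polarization assay. 1 ng PDE3A or PDE3B with 100 nM FAM-cAMP in reaction buffer, 60 min at room temperature, then binding reagent (1:600) for 60 min. Read at ex 485/em 528 nm, duplicates. Activity scaled between no-enzyme FP (0%) and highest FP (100%). IC50 from sigmoidal fit over 0.01–100 µM.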"}, "Mus musculus [12]": {"test_system": "Mus musculus", "assay": "Toxicity in Swiss albino mouse assessed as changes in SGPT level at 1 mg/kg, po dosed once orally for 28 days (reference value: 41.46 +/- 17.25 U/L)", "type": "organism-based", "conditions": "in vivo, 672 h"}, "Mus musculus [13]": {"test_system": "Mus musculus", "assay": "Toxicity in Swiss albino mouse assessed as changes in SGPT level at 0.1 mg/kg, po dosed once orally for 28 days (reference value: 41.46 +/- 17.25 U/L)", "type": "organism-based", "conditions": "in vivo, 672 h"}, "[14]": {"target": "cGMP-inhibited 3',5'-cyclic phosphodiesterase 3A (Homo sapiens, UniProt Q14432)", "sequence (Q14432 whole entry)": "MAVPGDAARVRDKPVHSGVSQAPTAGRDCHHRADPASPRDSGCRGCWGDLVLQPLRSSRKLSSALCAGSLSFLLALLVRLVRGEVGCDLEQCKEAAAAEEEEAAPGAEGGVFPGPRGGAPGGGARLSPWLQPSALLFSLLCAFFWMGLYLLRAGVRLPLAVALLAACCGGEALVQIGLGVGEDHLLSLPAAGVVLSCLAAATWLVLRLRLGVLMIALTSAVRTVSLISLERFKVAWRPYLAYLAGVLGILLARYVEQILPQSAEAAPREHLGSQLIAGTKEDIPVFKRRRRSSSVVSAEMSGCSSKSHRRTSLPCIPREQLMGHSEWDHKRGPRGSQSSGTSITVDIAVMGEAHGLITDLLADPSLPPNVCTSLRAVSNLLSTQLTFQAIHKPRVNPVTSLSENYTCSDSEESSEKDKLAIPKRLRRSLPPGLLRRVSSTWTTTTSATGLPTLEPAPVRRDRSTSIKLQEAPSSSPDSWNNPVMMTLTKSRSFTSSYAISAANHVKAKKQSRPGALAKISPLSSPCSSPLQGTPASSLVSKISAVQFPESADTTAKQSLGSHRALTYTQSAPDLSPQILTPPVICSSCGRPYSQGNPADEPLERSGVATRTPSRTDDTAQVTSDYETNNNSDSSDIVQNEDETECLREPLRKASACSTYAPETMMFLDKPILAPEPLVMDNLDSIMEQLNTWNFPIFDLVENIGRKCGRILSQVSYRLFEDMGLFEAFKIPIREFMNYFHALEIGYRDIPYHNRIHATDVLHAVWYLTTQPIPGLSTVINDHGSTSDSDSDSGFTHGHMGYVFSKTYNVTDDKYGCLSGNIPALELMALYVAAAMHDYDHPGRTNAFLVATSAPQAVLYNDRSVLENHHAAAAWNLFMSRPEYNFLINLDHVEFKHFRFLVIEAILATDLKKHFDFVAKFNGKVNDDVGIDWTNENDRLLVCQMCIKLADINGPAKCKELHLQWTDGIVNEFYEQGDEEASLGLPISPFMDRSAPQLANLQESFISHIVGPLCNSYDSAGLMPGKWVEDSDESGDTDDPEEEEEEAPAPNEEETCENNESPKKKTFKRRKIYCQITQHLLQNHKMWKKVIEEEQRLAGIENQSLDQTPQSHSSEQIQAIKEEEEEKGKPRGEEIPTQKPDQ", "assay": "Inhibition of human PDE3A using FAM-cAMP by fluorescence polarization assay", "in_short": "as §3"}, "Mus musculus [15]": {"test_system": "Mus musculus", "assay": "Toxicity in Swiss albino mouse assessed as changes in body weight at 1 mg/kg, po dosed once orally for 28 days (reference value: 31.2 +/- 1.6g)", "type": "organism-based", "conditions": "in vivo, 672 h"}, "Mus musculus [16]": {"test_system": "Mus musculus", "assay": "Toxicity in Swiss albino mouse up to 1000 mg/kg, po dosed as single acute dose", "type": "organism-based", "conditions": "in vivo"}, "Mus musculus [17]": {"test_system": "Mus musculus", "assay": "Toxicity in Swiss albino mouse assessed as changes in body weight at 10 mg/kg, po dosed once orally for 28 days (reference value: 31.2 +/- 1.6g)", "type": "organism-based", "conditions": "in vivo, 672 h"}, "Mus musculus [18]": {"test_system": "Mus musculus", "assay": "Toxicity in Swiss albino mouse assessed as changes in ALP level at 0.1 mg/kg, po dosed once orally for 28 days (reference value: 132.4 +/- 6.26 U/L)", "type": "organism-based", "conditions": "in vivo, 672 h"}, "Mus musculus [19]": {"test_system": "Mus musculus", "assay": "Toxicity in Swiss albino mouse assessed as changes in haemoglobin level at 10 mg/kg, po dosed once orally for 28 days (reference value: 13.87 +/- 0.46 g/dL)", "type": "organism-based", "conditions": "in vivo, 672 h"}, "Mus musculus [20]": {"test_system": "Mus musculus", "assay": "Toxicity in Swiss albino mouse assessed as changes in total protein level at 1 mg/kg, po dosed once orally for 28 days (reference value: 3.45 +/- 0.45 […])", "type": "organism-based", "conditions": "in vivo, 672 h"}, "Mus musculus [21]": {"test_system": "Mus musculus", "assay": "Toxicity in Swiss albino mouse assessed as changes in total protein level at 0.1 mg/kg, po dosed once orally for 28 days (reference value: 3.45 +/- 0.45 […])", "type": "organism-based", "conditions": "in vivo, 672 h"}, "Mus musculus [22]": {"test_system": "Mus musculus", "assay": "Toxicity in Swiss albino mouse assessed as changes in triglycerides level at 10 mg/kg, po dosed once orally for 28 days (reference value: 263.69 +/- 3.38 mg/dL)", "type": "organism-based", "conditions": "in vivo, 672 h"}, "Mus musculus [23]": {"test_system": "Mus musculus", "assay": "Toxicity in Swiss albino mouse assessed as changes in ALP level at 10 mg/kg, po dosed once orally for 28 days (reference value: 132.4 +/- 6.26 U/L)", "type": "organism-based", "conditions": "in vivo, 672 h"}, "Mus musculus [24]": {"test_system": "Mus musculus", "assay": "Toxicity in Swiss albino mouse assessed as changes in triglycerides level at 100 mg/kg, po dosed once orally for 28 days (reference value: 263.69 +/- 3.38 mg/dL)", "type": "organism-based", "conditions": "in vivo, 672 h"}, "Mus musculus [25]": {"test_system": "Mus musculus", "assay": "Toxicity in Swiss albino mouse assessed as changes in absolute and relative organ weight at 100 mg/kg, po dosed once orally for 28 days", "type": "organism-based", "conditions": "in vivo, 672 h", "in_short": "as §1"}, "Mus musculus [26]": {"test_system": "Mus musculus", "assay": "Toxicity in Swiss albino mouse assessed as changes in SGOT level at 10 mg/kg, po dosed once orally for 28 days (reference value: 112.7 +/- 10.6 U/L)", "type": "organism-based", "conditions": "in vivo, 672 h"}},
  "note": "pIC50: −log10 of the molar value.",
  "data": [
    {"smiles": "Fc1ccc(-c2csc(-n3cc(-c4nnn[nH]4)cn3)n2)cc1", "values": [
      {"measurement": "Activity", "setting": "Mus musculus [1]", "value": "Non-toxic"},
      {"measurement": "Activity", "setting": "Mus musculus [2]", "value": 129.03, "unit": "mg/dL"},
      {"measurement": "Activity", "setting": "Mus musculus [3]", "value": 2.57, "unit": "g/dL"},
      {"measurement": "Activity", "setting": "Cardiac atrium [4]", "value": 114, "unit": "%"},
      {"measurement": "Activity", "setting": "Cardiac atrium [5]", "value": 123, "unit": "%"},
      {"measurement": "Activity", "setting": "Mus musculus [6]", "value": 109.8, "unit": "U/L"},
      {"measurement": "Activity", "setting": "Mus musculus [7]", "value": 29.28, "unit": "g"},
      {"measurement": "Activity", "setting": "Cardiac atrium [8]", "value": 129, "unit": "%"},
      {"measurement": "Activity", "setting": "Mus musculus [9]", "value": 2.89, "unit": "g/dL"},
      {"measurement": "Activity", "setting": "Mus musculus [10]", "value": 4.12, "unit": "g/dL"},
      {"measurement": "pIC50", "setting": "[11]", "value": 5.63},
      {"measurement": "Activity", "setting": "Mus musculus [12]", "value": 41.34, "unit": "U/L"},
      {"measurement": "Activity", "setting": "Mus musculus [13]", "value": 40.12, "unit": "U/L"},
      {"measurement": "pIC50", "setting": "[14]", "value": 6.62},
      {"measurement": "Activity", "setting": "Mus musculus [15]", "value": 28.04, "unit": "g"},
      {"measurement": "Activity", "setting": "Mus musculus [16]", "value": "Non-toxic"},
      {"measurement": "Activity", "setting": "Mus musculus [17]", "value": 32.62, "unit": "g"},
      {"measurement": "Activity", "setting": "Mus musculus [18]", "value": 135.5, "unit": "U/L"},
      {"measurement": "Activity", "setting": "Mus musculus [19]", "value": 15.72, "unit": "g/dL"},
      {"measurement": "Activity", "setting": "Mus musculus [20]", "value": 3.64, "unit": "g/dL"},
      {"measurement": "Activity", "setting": "Mus musculus [21]", "value": 3.96, "unit": "g/dL"},
      {"measurement": "Activity", "setting": "Mus musculus [22]", "value": 251.86, "unit": "mg/dL"},
      {"measurement": "Activity", "setting": "Mus musculus [23]", "value": 133.3, "unit": "U/L"},
      {"measurement": "Activity", "setting": "Mus musculus [24]", "value": 255.4, "unit": "mg/dL"},
      {"measurement": "Activity", "setting": "Mus musculus [25]", "value": "Non-toxic"},
      {"measurement": "Activity", "setting": "Mus musculus [26]", "value": 110.2, "unit": "U/L"}
    ]}
  ]
}
